Test results: ChEMBL document CHEMBL3243972, “Analogues of ornithine as inhibitors of ornithine decarboxylase. New deductions concerning the topography of the enzyme's active site” (J Med Chem, 1978)
Calls of active or inactive are those of the source. The rule behind the calls is not given here.

Tests used:
Ornithine decarboxylase [1] = molecular target: T1, Ornithine decarboxylase (Rattus norvegicus, UniProt P09057); assay: Competitive inhibition of ornithine decarboxylase in rat HTC cells using DL-[1-14C]ornithine as substrate after 1 hr by dixon plot analysis; format: cell-based
T1 sequence (P09057 whole entry): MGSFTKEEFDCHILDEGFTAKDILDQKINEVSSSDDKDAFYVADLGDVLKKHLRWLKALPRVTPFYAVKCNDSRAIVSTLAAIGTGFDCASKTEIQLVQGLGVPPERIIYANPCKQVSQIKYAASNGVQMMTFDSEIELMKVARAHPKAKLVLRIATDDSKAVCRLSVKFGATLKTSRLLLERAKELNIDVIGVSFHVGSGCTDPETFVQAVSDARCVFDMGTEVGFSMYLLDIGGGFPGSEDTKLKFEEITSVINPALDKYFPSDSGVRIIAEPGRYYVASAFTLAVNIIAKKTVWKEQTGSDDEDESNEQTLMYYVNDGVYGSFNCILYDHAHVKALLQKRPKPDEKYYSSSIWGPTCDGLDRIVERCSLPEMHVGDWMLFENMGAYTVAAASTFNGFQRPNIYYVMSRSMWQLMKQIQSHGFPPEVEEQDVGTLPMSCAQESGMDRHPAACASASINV
How it was run: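 HTC hepatoma cell ODC; sodium phosphate pH 7.1 assay with PLP 0.1 µmol, DTT 5 µmol, DL-[1-14C]ornithine 0.043 µmol, L-ornithine 0.8 µmol, final 0.95 mL; enzyme added to start; 14CO2 measured after 1 h at 37 °C. KI from Dixon plots, or for some values from ID50 at ornithine equal to KM, taking KI = ID50/2.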

Ornithine decarboxylase [2] = molecular target: T2, Ornithine decarboxylase (Bos taurus, UniProt P27117); assay: Competitive inhibition of bull prostate ornithine decarboxylase using DL-[1-14C]ornithine as substrate after 1 hr by dixon plot analysis; set-up: species or system Prostate gland
T2 sequence (P27117 whole entry): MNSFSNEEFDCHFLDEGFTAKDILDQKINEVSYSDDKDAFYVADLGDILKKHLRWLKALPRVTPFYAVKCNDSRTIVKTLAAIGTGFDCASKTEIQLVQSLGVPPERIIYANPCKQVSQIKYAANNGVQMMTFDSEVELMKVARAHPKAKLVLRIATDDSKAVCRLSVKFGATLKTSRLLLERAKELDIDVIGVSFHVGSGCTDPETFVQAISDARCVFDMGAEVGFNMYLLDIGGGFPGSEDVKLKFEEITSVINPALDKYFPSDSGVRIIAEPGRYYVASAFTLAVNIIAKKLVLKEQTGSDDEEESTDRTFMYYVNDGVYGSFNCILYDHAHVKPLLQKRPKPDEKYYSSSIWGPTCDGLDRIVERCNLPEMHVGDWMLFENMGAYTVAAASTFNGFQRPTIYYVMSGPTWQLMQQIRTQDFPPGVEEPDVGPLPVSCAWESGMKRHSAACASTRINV
How it was run: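 Bull prostate ODC purified ~fourfold: homogenized at 4 °C in Tris-HCl 10 mM pH 7.2, sucrose, EDTA, DTT 5 mM, PLP 0.1 mM; 20000g and 105000g spins, 20–50% (NH4)2SO4 cut, dialysis. Assay in 0.95 mL Tris-HCl pH 7.2 with PLP 0.1 µmol, DTT 5 µmol, DL-[1-14C]ornithine 0.043 µmol, L-ornithine 0.8 µmol; 14CO2 counted after 1 h at 37 °C; KI from Dixon plots, least-squares fit.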

[3] = Binding affinity to pyridoxal-phosphate
Ornithine decarboxylase [4] = molecular target: T1, Ornithine decarboxylase; assay: Competitive inhibition of rat liver ornithine decarboxylase using DL-[1-14C]ornithine as substrate after 1 hr by dixon plot analysis
How it was run: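 ODC from livers of rats given thioacetamide 18 h before sacrifice, ~tenfold purified by acid treatment at pH 4.6. Incubation: sodium phosphate pH 7.1, PLP 0.1 µmol, DTT 5 µmol, DL-[1-14C]ornithine 0.043 µmol plus L-ornithine 0.8 µmol in 0.95 mL; 14CO2 release after 1 h at 37 °C; KI from Dixon plots by least-squares fit.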

[5] = molecular target: T3, Ornithine decarboxylase (Rattus norvegicus) (UniProt P09057); assay: Inhibition of rat prostate ornithine decarboxylase at 10 mM; settings: Prostate gland
T3 sequence (whole entry): T1 sequence (P09057 whole entry)

[6] = molecular target: T3, Ornithine decarboxylase (Rattus norvegicus); assay: Competitive inhibition of rat liver ornithine decarboxylase using DL-[1-14C]ornithine as substrate at 0.25 mM after 1 hr by dixon plot analysis
[7] = molecular target: Ornithine decarboxylase (Bos taurus); assay: Inhibition of bull prostate ornithine decarboxylase
[8] = molecular target: T3, Ornithine decarboxylase (Rattus norvegicus); assay: Competitive inhibition of rat liver ornithine decarboxylase using DL-[1-14C]ornithine as substrate at 4 mM after 1 hr by dixon plot analysis
[9] = molecular target: T3, Ornithine decarboxylase (Rattus norvegicus); assay: Competitive inhibition of rat liver ornithine decarboxylase using DL-[1-14C]ornithine as substrate at 1 mM after 1 hr by dixon plot analysis
[10] = molecular target: T3, Ornithine decarboxylase (Rattus norvegicus); assay: Competitive inhibition of ornithine decarboxylase in rat HTC cells using DL-[1-14C]ornithine as substrate at 1 mM after 1 hr by dixon plot analysis; format: cell-based
Ornithine decarboxylase [11] = molecular target: T1, Ornithine decarboxylase; assay: Competitive inhibition of Sprague-Dawley rat prostate ornithine decarboxylase using DL-[1-14C]ornithine as substrate by liquid scintillation counting analysis; set-up: species or system Prostate gland

| Structure (SMILES) | Ki (Ornithine decarboxylase [2]) [µM] | Kd [3] [µM] | Ki (Ornithine decarboxylase [4]) [µM] | further results |
| --- | --- | --- | --- | --- |
| C[C@](N)(CCCN)C(=O)O | 20 | 2350 | 19 | Ki (Ornithine decarboxylase [1]; read-out: Ki): 20 µM |
| C[C@@](N)(CCCN)C(=O)O | 1000 | – | 1300 | Ki (Ornithine decarboxylase [1]; read-out: Ki): 1050 µM |
| NCCCC(N)c1nnn[nH]1 (centres undefined) | 70 | – | 120 | Ki (Ornithine decarboxylase [1]; read-out: Ki): 140 µM |
| N[C@H]1CC[C@](N)(C(=O)O)CC1 | – | – | 70 | Ki (Ornithine decarboxylase [1]; read-out: Ki): 70 µM |
| NCCC[C@@H](N)C(=O)O | – | – | – | inhibition [5]: 25% |
| N[C@H]1CC[C@@](N)(C(=O)O)CC1 | – | – | – | inhibition [6]: inactive |
| CNCCCC(C)(N)C(=O)O (racemic) | 740 | 5360 | 500 | – |
| CC(N)(CCCN)C(=O)O (racemic) | – | – | 40 | Ki (Ornithine decarboxylase [1]; read-out: Ki): 40 µM |
| NC/C=C/C(N)C(=O)O (racemic) | – | – | – | Ki [7]: 4400 µM |
| CC(N)(CCCCN)C(=O)O (racemic) | – | – | – | inhibition [8]: inactive |
| CC(N)(CCN)C(=O)O (racemic) | – | – | – | inhibition [8]: inactive |
| CN(C)CCCC(C)(N)C(=O)O (racemic) | – | – | – | inhibition [9]: inactive |
| NCCC(O)C(N)C(=O)O (racemic) | – | – | – | inhibition [10]: inactive |
| NCCCC(N)(CO)C(=O)O (racemic) | – | – | – | inhibition [9]: inactive |
| CC(N)(CCCNCCCN)C(=O)O (racemic; 3) | 4400 | 900 | – | Ki (Ornithine decarboxylase [1]; htc): Not Active |
| CC(N)(CCCNCCCN)C(=O)O (racemic; 8) | 5500 | – | – | – |
| NCCC[C@H](N)C(=O)O [ORNITHINE] | – | 1250 | – | – |
| NCCCCN [PUTRESCINE] | – | 800 | – | – |
| NCCCCNCCCN [SPERMIDINE] | 3000 | 700 | – | Ki (Ornithine decarboxylase [11]): 2700 µM |
